The values below come from PubChem BioAssay.

Assay [1] in a line: SK-BR-3 cell growth inhibitors, pilot screen, 24 h, human (AID 572;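 active = viability at or below 10% of carrier control in both of two separate runs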;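 note: compound exposure lasted between 18 and 24 h rather than exactly 24 h; 100% = carrier-treated control wells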). As to conditions: SK-BR-3 viability, CellTiter-Glo luminescence, at 10 µM, stronger effect = lower value. For orientation: In ATP-based viability assays light output follows the ATP content of the culture.
Assay [2] can be described thus: HUVEC growth inhibition – cell-based, human, primary screen (AID 575;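 active = viability at or below 30% in both replicate assays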;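 note: 100% = median of untreated cell wells with 0.1% DMSO on each plate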). To be noted: HUVEC proliferation, CellTiter-Glo luminescence, 72 h; at 10 µM; stronger effect = lower value. Put shortly: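 Test system: HUVEC primary cells. Quantity: 1250 endothelial cells in each well. Dosing: single-point 10 µM, DMSO 0.1% final. Incubation: 72 h treatment at 37 °C. Measured by: CTG luminescence. Control set: DMSO cell controls and MePR drug controls. Plate: collagen-coated 384-well format.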

Assay [3] is described as follows: growth inhibitors of H69AR lung tumor, primary screen, human, duplicate replicates (AID 580).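 Note: 100% = mean luminescence of untreated wells and 0% = no signal.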 To be noted: H69AR lung tumor cells viability, ATP luminescence, 72 h; at 10 µM; stronger effect = lower value.
Assay [4] in a line: reversal of MRP1-mediated doxorubicin resistance, pilot screen, H69AR cells, doxorubicin co-treatment (AID 601;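 active = viability loss from added drug above about 55%, and viability with drug at most 40%, in both replicates, limit read from the data, passing the limit was not always enough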). To be noted: CellTiter-Glo, 72 h, at 10 µM; for differential viability (reversal): stronger effect = higher value.
The nature of assay [5]: 384-well plate pilot, post-Golgi transport modulator project, inhibition of yeast transport mutant growth (AID 636; in the data active = inhibition above about 31%). To be noted: absorbance 615 nm, about 18 h, stronger effect = higher value.
A short description of assay [6]: growth suppression of yeast trafficking mutant, preliminary HTS, modulators of trafficking downstream of Golgi apparatus project, 1536-format plate, OD 615 nm (AID 637; in the data active = inhibition above about 30%). To be noted: yeast transport mutant growth, absorbance 615 nm, 18 h; stronger effect = higher value.
Setting [7] is: H69AR cells + 2 uM doxorubicin, measured here: viability with 2 uM doxorubicin, stronger effect = lower value.
[8] abbreviates: H69AR cells, compound alone cytotoxicity.

Activity calls are given as the source filed them.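 Rule for the calls, unless noted: active = viability at or under a set limit in both replicates, limit being median viability minus 3 SD (cut at about 48% in these data, passing the limit was not always enough); inconclusive = at or under the limit in just one replicate; inactive = at or above the limit in both replicates.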

In general, viability refers to a read-out of living cells in per cent, often relative to untreated cells. The inhibition is the change of the read-out against control, counted positive when it falls. With `Cc1cccc(CC(=O)Nc2c3c(nn2-c2cccc(Cl)c2)CS(=O)C3)c1` (centres undefined), the viability in assay [1] was 104% (inactive); in assay [2] it was 88.9% (inactive); in assay [3] it was 85.2% (inactive); in assay [4] (setting [7]) it was 96.1%; in assay [4] (setting [8]) it was 85.2%. Further, the differential viability (reversal) in assay [4] (H69AR cells + 2 uM doxorubicin) is -10.9% (inactive). Moreover, the figures for the inhibition in assay [5] and in assay [6] were 1.3% (inactive) and -6.72% (inactive), respectively.

In the case of `CC1CCN(CCCNC(=O)c2coc3nc4ccccc4nc23)CC1`, the viability is 148% (inactive) in assay [1]; 90.6% (inactive) in assay [2]; 92.9% (inactive) in assay [3]; 99.3% in assay [4] (setting [7]); 92.9% in assay [4] (setting [8]). In assay [4] (H69AR cells + 2 uM doxorubicin), the differential viability (reversal) was -6.4% (inactive). In addition, the inhibition in assay [5] was -2.73% (inactive); in assay [6], -2.13% (inactive).

As to `CCCn1cnc2c(cnn2-c2ccc(F)cc2)c1=O`, the viability in assay [1] is 100% (inactive); in assay [2], 90.9% (inactive); in assay [3], 98.8% (inactive); in assay [4] (setting [7]), 97.3%; in assay [4] (setting [8]) it was 98.8%. Also, the differential viability (reversal) in assay [4] (H69AR cells + 2 uM doxorubicin) is 1.56% (inactive). Also, the inhibition in assay [5] was -0.78% (inactive); in assay [6] it was 0.16% (inactive).

`CC(=O)OC(C(=O)NC1CCCCC1)c1ccncc1` (centres undefined): the viability in assay [1] was 88% (inactive); in assay [2] it was 98% (inactive); in assay [3], 109% (inactive); in assay [4] (setting [7]) it was 87.7%; in assay [4] (setting [8]), 109%. Also, the differential viability (reversal) in assay [4] (H69AR cells + 2 uM doxorubicin) was 21.3% (inactive). The inhibition in assay [5] is -0.14% (inactive); in assay [6], -0.48% (inactive).

For `O=C(O)C1CCCN1C(=O)c1cccs1` (centres undefined), the viability is 114% (inactive) in assay [1]; 88.3% (inactive) in assay [2]; 103% (inactive) in assay [3]; 100% in assay [4] (setting [7]); 103% in assay [4] (setting [8]). In addition, the differential viability (reversal) in assay [4] (H69AR cells + 2 uM doxorubicin) is 3.11% (inactive). For the same compound, the inhibition was 3.15% (inactive) in assay [5] and -2.58% (inactive) in assay [6].

`Cc1ccc(C)c(N(CC(=O)NC2CCCC2)C(=O)CCCC(=O)Nc2ccccn2)c1`: the viability is 99% (inactive) in assay [1]; 81.6% (inactive) in assay [2]; 102% (inactive) in assay [3]; 87.8% in assay [4] (setting [7]); 102% in assay [4] (setting [8]). Besides, the differential viability (reversal) in assay [4] (H69AR cells + 2 uM doxorubicin) is 13.7% (inactive). Also, the inhibition in assay [5] is -1.82% (inactive); in assay [6], -2.95% (inactive).

As for `COc1ccccc1NC(=O)NCc1ccc2c(c1)OCO2`, the viability in assay [1] is 87% (inactive); in assay [2], 101% (inactive); in assay [3], 93% (inactive); in assay [4] (setting [7]) it was 94.4%; in assay [4] (setting [8]) it was 93%. For the same compound, the differential viability (reversal) in assay [4] (H69AR cells + 2 uM doxorubicin) is -1.33% (inactive). In addition, the inhibition in assay [5] is -4.13% (inactive); in assay [6], -3.82% (inactive).

With `COc1ccc(C(=O)Nc2nc(C)c(C(=O)N(C)C)s2)cc1OC`, the viability was 70% (inactive) in assay [1]; 91% (inactive) in assay [2]; 94.9% (inactive) in assay [3]; 84.3% in assay [4] (setting [7]); 94.9% in assay [4] (setting [8]). Also, the differential viability (reversal) in assay [4] (H69AR cells + 2 uM doxorubicin) is 10.6% (inactive). The results for the inhibition in assay [5] and in assay [6] were -8.63% (inactive) and 4.52% (inactive), respectively.

As for `CCCCn1cnc2c1c(=O)n(C)c(=O)n2C`, the viability in assay [1] was 77% (inactive); in assay [2], 100% (inactive); in assay [3], 100% (inactive); in assay [4] (setting [7]), 89%; in assay [4] (setting [8]), 100%. Further, the differential viability (reversal) in assay [4] (H69AR cells + 2 uM doxorubicin) is 11.1% (inactive). The results for the inhibition in assay [5] and in assay [6] were 3.24% (inactive) and 0.18% (inactive), respectively.

Take `COc1ccc(NC(=O)CSc2nc3c(c(=O)n2-c2ccc(F)cc2)SCC3)c(OC)c1`: the viability in assay [1] was 89% (inactive); in assay [2], 91.1% (inactive); in assay [3], 90.7% (inactive); in assay [4] (setting [7]), 77.5%; in assay [4] (setting [8]) it was 90.7%. Besides, the differential viability (reversal) in assay [4] (H69AR cells + 2 uM doxorubicin) is 13.1% (inactive). Besides, the inhibition was -6.71% (inactive) in assay [5] and 3.87% (inactive) in assay [6].

For `CCCn1c(=O)c2[nH]c(C3CCCC3)nc2n(CCC)c1=O`, the viability in assay [1] was 100% (inactive); in assay [2] it was 77.3% (inactive); in assay [3], 70.7% (inactive); in assay [4] (setting [7]) it was 19.9%; in assay [4] (setting [8]) it was 70.7%. Also, the differential viability (reversal) in assay [4] (H69AR cells + 2 uM doxorubicin) is 50.8% (inactive). Moreover, the inhibition in assay [5] was -1.3% (inactive); in assay [6] it was -1% (inactive).

In the case of `CC1(C)SC2[C@H](NC(=O)C(NC(=O)N3CCNC3=O)c3ccccc3)C(=O)N2C1C(=O)O` (some centres undefined), the viability was 107% (inactive) in assay [1]; 80.2% (inactive) in assay [2]; 95.3% (inactive) in assay [3]; 93.6% in assay [4] (setting [7]); 95.3% in assay [4] (setting [8]). Moreover, the differential viability (reversal) in assay [4] (H69AR cells + 2 uM doxorubicin) is 1.74% (inactive). Besides, the inhibition in assay [5] was 0.26% (inactive); in assay [6], 2.67% (inactive).

In the case of `Cc1cc(C)nc(SCCS(=O)Cc2ccc(Cl)cc2)n1` (centres undefined), the viability in assay [1] is 102% (inactive); in assay [2], 99.4% (inactive); in assay [3], 96.2% (inactive); in assay [4] (setting [7]), 91.5%; in assay [4] (setting [8]) it was 96.2%. Also, the differential viability (reversal) in assay [4] (H69AR cells + 2 uM doxorubicin) is 4.69% (inactive). Further, the results for the inhibition in assay [5] and in assay [6] were -2.34% (inactive) and -3.11% (inactive), respectively.

In the case of `CCCC(=O)Nc1nnc(CC(=O)N2CCCC2)s1`, the viability was 90% (inactive) in assay [1]; 113% (inactive) in assay [2]; 96.9% (inactive) in assay [3]; 89.5% in assay [4] (setting [7]); 96.9% in assay [4] (setting [8]). In addition, in assay [4] (H69AR cells + 2 uM doxorubicin), the differential viability (reversal) was 7.37% (inactive). Moreover, the results for the inhibition in assay [5] and in assay [6] were -9.73% (inactive) and -5.27% (inactive), respectively.

As to `Cc1nccn1CCCN1C(=O)OC2(CCCCC2)C1(C)O` (centres undefined), the viability is 90% (inactive) in assay [1]; 88.1% (inactive) in assay [2]; 98.5% (inactive) in assay [3]; 102% in assay [4] (setting [7]); 98.5% in assay [4] (setting [8]). Besides, in assay [4] (H69AR cells + 2 uM doxorubicin), the differential viability (reversal) was -3.27% (inactive). For the same compound, the inhibition in assay [5] is -7.53% (inactive); in assay [6], -1.29% (inactive).

Turning to `COc1nc(OC)nc(N2CCC(C(=O)NCc3cccs3)CC2)n1`, the viability in assay [1] is 93% (inactive); in assay [2], 101% (inactive); in assay [3], 91.9% (inactive); in assay [4] (setting [7]), 93.3%; in assay [4] (setting [8]), 91.9%. For the same compound, the differential viability (reversal) in assay [4] (H69AR cells + 2 uM doxorubicin) is -1.4% (inactive). Moreover, the inhibition in assay [5] is -5.32% (inactive); in assay [6] it was -9.51% (inactive).

In the case of `COc1ccc(Cn2nnnc2C(c2ccccn2)N2CCN(c3cc(Cl)ccc3C)CC2)cc1` (centres undefined), the viability is 101% (inactive) in assay [1]; 73.1% (inactive) in assay [2]; 77.3% (inactive) in assay [3]; 85% in assay [4] (setting [7]); 77.3% in assay [4] (setting [8]). In addition, the differential viability (reversal) in assay [4] (H69AR cells + 2 uM doxorubicin) was -7.71% (inactive). Also, the inhibition in assay [5] was -2.43% (inactive); in assay [6], 31.6% (active).

Consider `Cc1cc(=O)oc2ccc(OCC(=O)N(Cc3ccc(F)cc3)Cc3ccco3)cc12`, for which the viability in assay [1] was 91% (inactive); in assay [2], 50.9% (inactive); in assay [3], 72% (inactive); in assay [4] (setting [7]) it was 60.5%; in assay [4] (setting [8]), 72%. Besides, the differential viability (reversal) in assay [4] (H69AR cells + 2 uM doxorubicin) is 11.6% (inactive). The results for the inhibition in assay [5] and in assay [6] were -2.47% (inactive) and -9.35% (inactive), respectively.
